# Laboratory results taken from ChEMBL document CHEMBL1145927 (J Med Chem, 2003).
# Legend:
# [1] = biological target: T1, Prostaglandin G/H synthase 2 (Homo sapiens) (UniProt P35354); conditions: at 1 µM
# T1 sequence (whole entry): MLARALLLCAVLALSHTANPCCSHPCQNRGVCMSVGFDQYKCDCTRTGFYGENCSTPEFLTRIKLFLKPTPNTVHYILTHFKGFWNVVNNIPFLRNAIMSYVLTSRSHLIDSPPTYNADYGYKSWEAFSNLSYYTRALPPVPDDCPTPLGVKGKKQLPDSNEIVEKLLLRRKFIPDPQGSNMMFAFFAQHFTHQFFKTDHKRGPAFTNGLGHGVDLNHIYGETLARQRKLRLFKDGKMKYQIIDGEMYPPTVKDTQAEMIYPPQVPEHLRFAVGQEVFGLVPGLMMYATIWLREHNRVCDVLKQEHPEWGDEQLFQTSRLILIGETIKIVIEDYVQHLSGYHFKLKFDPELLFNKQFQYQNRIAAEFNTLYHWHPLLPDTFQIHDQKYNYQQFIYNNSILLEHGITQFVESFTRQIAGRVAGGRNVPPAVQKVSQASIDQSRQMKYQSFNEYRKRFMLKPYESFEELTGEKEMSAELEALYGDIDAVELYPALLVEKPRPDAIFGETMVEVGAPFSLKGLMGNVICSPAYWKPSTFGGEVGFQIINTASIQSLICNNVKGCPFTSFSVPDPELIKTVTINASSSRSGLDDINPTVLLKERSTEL
# [2] = biological target: T2, Prostaglandin G/H synthase 1 (Homo sapiens, UniProt P23219); conditions: at 100 µM
# T2 sequence (P23219 whole entry): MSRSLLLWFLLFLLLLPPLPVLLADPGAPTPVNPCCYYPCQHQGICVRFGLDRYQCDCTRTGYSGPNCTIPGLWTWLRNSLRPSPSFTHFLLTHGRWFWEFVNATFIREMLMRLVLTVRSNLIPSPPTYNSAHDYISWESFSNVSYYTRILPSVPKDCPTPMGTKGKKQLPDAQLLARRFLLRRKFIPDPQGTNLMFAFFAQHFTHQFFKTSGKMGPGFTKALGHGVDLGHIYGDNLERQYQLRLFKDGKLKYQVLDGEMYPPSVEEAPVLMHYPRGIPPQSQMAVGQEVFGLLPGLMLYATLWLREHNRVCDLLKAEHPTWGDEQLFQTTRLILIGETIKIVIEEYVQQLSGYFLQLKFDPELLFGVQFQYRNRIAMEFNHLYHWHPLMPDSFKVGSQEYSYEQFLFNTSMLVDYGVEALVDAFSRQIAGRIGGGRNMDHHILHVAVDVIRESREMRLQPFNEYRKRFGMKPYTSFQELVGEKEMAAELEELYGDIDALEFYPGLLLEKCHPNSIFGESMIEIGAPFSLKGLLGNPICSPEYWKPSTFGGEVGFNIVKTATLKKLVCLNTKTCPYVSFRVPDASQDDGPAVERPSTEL
# [3] = biological target: T1, Prostaglandin G/H synthase 2 (Homo sapiens); conditions: at 10 µM
# [4] = biological target: T3, Prostaglandin G/H synthase 1 (Ovis aries) (UniProt P05979); assay: Compound was tested for in vitro inhibition of recombinant ovine Prostaglandin G/H synthase 1 (COX-1) at a concentration of 100 uM
# T3 sequence (whole entry): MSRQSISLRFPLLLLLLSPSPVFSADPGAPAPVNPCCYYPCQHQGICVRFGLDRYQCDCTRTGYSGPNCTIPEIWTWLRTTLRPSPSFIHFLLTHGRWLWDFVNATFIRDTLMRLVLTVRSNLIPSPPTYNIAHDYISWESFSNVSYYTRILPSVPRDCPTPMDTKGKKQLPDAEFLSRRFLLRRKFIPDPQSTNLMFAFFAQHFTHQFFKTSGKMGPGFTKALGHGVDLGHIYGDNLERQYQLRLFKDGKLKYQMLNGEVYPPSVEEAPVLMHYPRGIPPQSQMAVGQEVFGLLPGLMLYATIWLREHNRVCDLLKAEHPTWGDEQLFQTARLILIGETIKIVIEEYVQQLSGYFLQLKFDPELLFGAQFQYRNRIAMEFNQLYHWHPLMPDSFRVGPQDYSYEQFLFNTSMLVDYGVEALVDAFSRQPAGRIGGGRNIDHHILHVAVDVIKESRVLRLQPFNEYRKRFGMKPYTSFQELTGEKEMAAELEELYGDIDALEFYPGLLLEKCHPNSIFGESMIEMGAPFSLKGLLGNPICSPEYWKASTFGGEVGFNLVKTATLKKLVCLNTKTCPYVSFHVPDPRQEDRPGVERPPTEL
# Procedure, shortened: (§1)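 Supplied recombinant ovine COX-1 (5 units) preincubated 2 min at 25 °C in 0.1 M Tris-HCl pH 8.0 with 5 mM EDTA, 2 mM phenol and heme; compound or DMSO added, 20 min at 25 °C; started with 10 mM arachidonic acid stock, 2 min at 37 °C; stopped with HCl, SnCl2 reduction; prostaglandins by EIA; percent inhibition versus solvent control.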
# [5] = biological target: T2, Prostaglandin G/H synthase 1; assay: In vitro average percent inhibition of human prostaglandin G/H synthase 1 (COX-1) at a concentration of 100 uM
# Procedure, shortened: as §1, with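 “human” for “ovine”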
# [6] = biological target: T2, Prostaglandin G/H synthase 1; assay: In vitro average percent Inhibition of Prostaglandin G/H synthase 1 (COX-1) at a concentration of 100 uM in human whole blood by human whole blood assay; format: tissue-based
# [7] = biological target: T1, Prostaglandin G/H synthase 2 (Homo sapiens); conditions: Blood; at 1 µM
# [8] = biological target: T1, Prostaglandin G/H synthase 2 (Homo sapiens); conditions: Blood; at 10 µM
# [9] = biological target: T4, Prostaglandin G/H synthase 2 (Homo sapiens, UniProt P35354); assay: Compound was tested for the inhibition of human Prostaglandin G/H synthase 2 (COX-2) in human whole blood; format: tissue-based
# T4 sequence (P35354 whole entry): T1 sequence (whole entry)
# [10] = biological target: T2, Prostaglandin G/H synthase 1; assay: Compound was tested for the inhibition of human Prostaglandin G/H synthase 1 (COX-1) in human whole blood; format: tissue-based
# [11] = biological target: T2, Prostaglandin G/H synthase 1; assay: In vitro average percent Inhibition of Prostaglandin G/H synthase 1 (COX-1) at a concentration of 100 uM determined in human whole blood by human whole blood (HWB) assay; format: tissue-based
# [12] = biological target: T1, Prostaglandin G/H synthase 2 (Homo sapiens); assay: In vitro average percent Inhibition of Prostaglandin G/H synthase 2 (COX-2) at a concentration of 10 uM determined by human whole blood (HWB) assay
# Procedure, shortened: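 Heparinized whole blood from male or female donors free of aspirin/NSAIDs for 14 days, 1 mL aliquots pre-warmed 15 min at 37 °C, 5% CO2; compound in DMSO, duplicate wells; COX-2 induced by E. coli LPS added 4.5 h later, incubated 5 h; stopped on ice with 2 mM EGTA; plasma methanol-extracted, TXB2 by EIA; average of two donors.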
# [13] = biological target: T2, Prostaglandin G/H synthase 1; assay: Compound was tested for the inhibition of recombinant human Prostaglandin G/H synthase 1 (COX-1)
# [14] = biological target: T4, Prostaglandin G/H synthase 2; assay: Compound was tested for the inhibition of recombinant human Prostaglandin G/H synthase 2 (COX-2)
inhibition [1] [%],inhibition [2] [%],inhibition [3] [%],inhibition [5] [%],SMILES,other results
0,0,10,,Cc1cccnc1C(=O)c1cc2c(cc1-c1ccc(S(C)(=O)=O)cc1)OCO2,
10,,0,,CS(=O)(=O)c1ccc(-c2cc3c(cc2Cc2ccc(F)cc2)OCO3)cc1,inhibition [4]: 10%
35,10,10,,CS(=O)(=O)c1ccc(-c2cc3c(cc2C(=O)N2CCOCC2)OCO3)cc1,
,,,25,CS(=O)(=O)c1ccc(-c2cc3c(cc2Cc2cccc(F)c2)OCO3)cc1,
,,,55,CS(=O)(=O)c1ccc(-c2cc3c(cc2C(=O)C2CCCCC2)OCO3)cc1,
65,,90,70,CS(=O)(=O)c1ccc(-c2cc3c(cc2C=C2CCCC2)OCO3)cc1,inhibition [4]: 80%
40,10,40,,CCOC(=O)C1CCCN(Cc2cc3c(cc2-c2ccc(S(C)(=O)=O)cc2)OCO3)C1 (configuration not stated),
0,0,20,,CS(=O)(=O)c1ccc(-c2cc3c(cc2C(=O)N2CCCC2)OCO3)cc1,
0,30,65,,CS(=O)(=O)c1ccc(-c2cc3c(cc2Cc2cccnc2)OCO3)cc1,inhibition [6]: 35%; inhibition [7]: 15%; inhibition [8]: 15%
10,0,25,,CS(=O)(=O)c1ccc(-c2cc3c(cc2CN2CCC(O)CC2)OCO3)cc1,
,,,95,CS(=O)(=O)c1ccc(-c2cc3c(cc2C(=O)c2ccc(F)cc2)OCO3)cc1,
,,,50,CS(=O)(=O)c1ccc(-c2cc3c(cc2C(=O)c2cc(F)cc(F)c2)OCO3)cc1,
,,,40,Cc1ccc(F)c(Cc2cc3c(cc2-c2ccc(S(C)(=O)=O)cc2)OCO3)c1,
10,0,90,,CS(=O)(=O)c1ccc(-c2cc3c(cc2C(=O)c2ccccc2)OCO3)cc1,inhibition [6]: 75%; inhibition [7]: 25%; inhibition [8]: 65%
,,,50,CS(=O)(=O)c1ccc(-c2cc3c(cc2C(=O)c2cccc(F)c2)OCO3)cc1,IC50 [9]: 1 µM; IC50 [10]: 20 µM
,,,90,CS(=O)(=O)c1ccc(-c2cc3c(cc2C(=O)c2cccc(Cl)c2)OCO3)cc1,
,,,,CS(=O)(=O)c1ccc(-c2ccccc2Cc2cccc(F)c2)cc1,inhibition [11]: 35%
20,15,15,,CN1CCN(C(=O)c2cc3c(cc2-c2ccc(S(C)(=O)=O)cc2)OCO3)CC1,
,,,90,Cc1ccc(F)c(C(=O)c2cc3c(cc2-c2ccc(S(C)(=O)=O)cc2)OCO3)c1,
20,0,30,,CS(=O)(=O)c1ccc(-c2cc3c(cc2CN2CCCC(CO)C2)OCO3)cc1 (configuration not stated),
20,70,90,50,CS(=O)(=O)c1ccc(-c2cc3c(cc2CN2CCCCC2=O)OCO3)cc1,
,,,,CS(=O)(=O)c1ccc(-c2cc3c(cc2Cc2cc(F)cc(F)c2)OCCO3)cc1,inhibition [12]: 40%; inhibition [11]: 70%

inhibition [1] [%],inhibition [2] [%],inhibition [3] [%],inhibition [5] [%],SMILES,other results
,,,,COc1cc(Cc2cc(F)cc(F)c2)c(-c2ccc(S(C)(=O)=O)cc2)cc1OC,inhibition [12]: 15%; inhibition [11]: 0%
,,,35,COc1cccc(Cc2cc3c(cc2-c2ccc(S(C)(=O)=O)cc2)OCO3)c1,
,,,75,CS(=O)(=O)c1ccc(-c2cc3c(cc2Cc2ccccc2F)OCO3)cc1,
40,0,,,CS(=O)(=O)c1ccc(C2=C(c3ccccc3)C(=O)OC2)cc1,inhibition [6]: 75%; inhibition [7]: 75%
50,,80,,Cc1ccc(Cc2cc3c(cc2-c2ccc(S(C)(=O)=O)cc2)OCO3)cc1,inhibition [6]: 45%; inhibition [7]: 0%; inhibition [8]: 10%; inhibition [4]: 25%
,,,95,COc1cccc(C(=O)c2cc3c(cc2-c2ccc(S(C)(=O)=O)cc2)OCO3)c1,
,,,60,Cc1ccc(C(=O)c2cc3c(cc2-c2ccc(S(C)(=O)=O)cc2)OCO3)cc1,
100,0,100,50,CS(=O)(=O)c1ccc(-c2cc3c(cc2CC2CCCCC2)OCO3)cc1,
25,50,50,,O=S(=O)(CF)c1ccc(-c2cc3c(cc2Cc2ccccc2)OCO3)cc1,
25,0,30,,CS(=O)(=O)c1ccc(-c2cc3c(cc2CN2CCCCC2CO)OCO3)cc1 (configuration not stated),
40,,70,,CS(=O)(=O)c1ccc(-c2cc3c(cc2CC2CCCC2)OCO3)cc1,inhibition [4]: 20%
20,15,40,,CS(=O)(=O)c1ccc(-c2cc3c(cc2C(=O)N2CCCCC2)OCO3)cc1,
,,,70,CS(=O)(=O)c1ccc(-c2cc3c(cc2C(=O)c2ccccc2F)OCO3)cc1,
0,0,30,,CS(=O)(=O)c1ccc(-c2cc3c(cc2CN2CCCCC2)OCO3)cc1,
0,0,0,,CS(=O)(=O)c1ccc(-c2cc3c(cc2C(O)c2ccccc2)OCO3)cc1 (configuration not stated),
90,,100,40,CS(=O)(=O)c1ccc(-c2cc3c(cc2CC2CCCCCC2)OCO3)cc1,inhibition [4]: 10%
0,20,20,,CS(=O)(=O)c1ccc(-c2cc3c(cc2C(=O)c2cccnc2)OCO3)cc1,
20,0,20,,CCOC(=O)C1CCN(Cc2cc3c(cc2-c2ccc(S(C)(=O)=O)cc2)OCO3)CC1,
,,,65,CS(=O)(=O)c1ccc(-c2cc3c(cc2Cc2cccc(Cl)c2)OCO3)cc1,
10,,0,,CS(=O)(=O)c1ccc(-c2cc3c(cc2C(=O)c2cnccc2Br)OCO3)cc1,inhibition [4]: 40%
,,,10,Cc1cccc(Cc2cc3c(cc2-c2ccc(S(C)(=O)=O)cc2)OCO3)c1,

SMILES,inhibition [1] [%],inhibition [2] [%],inhibition [3] [%],inhibition [5] [%],other results
CS(=O)(=O)c1ccc(-c2cc3c(cc2C=C2CCCCCC2)OCO3)cc1,100,,100,35,inhibition [4]: 0%; IC50 [13]: > 100 µM; IC50 [14]: 0.2 µM
